# High-throughput results: PubChem, Broad Institute
# Hits are enriched below; roughly 3.1% of the tested compounds scored in any of these assays.
# PGC1a acetyl inh = PGC1a acetylation modulation, inhibitor mode | 350,000 tested, 0.17% active | U2OS PGC1a acetylation, AlphaScreen anti-acetyl-lysine; with virally co-expressed GCN5 acetyltransferase | inhibition, % at 15.6 µM;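 active = every replicate shows inhibition of at least 40%; inconclusive = mean inhibition at least 40% but some replicate below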;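 also: 0% = neutral control wells and 100% = positive control wells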
# FGF22 binding = shifts melting point of recombinant human FGF22 | 340,000 tested, 1.5% active | activity (Tm shift, normalised), % at 9.99 µM | recombinant FGF22 thermal shift, SYPRO orange fluorescence; percent of sucrose octasulfate shift, DMSO zero | Q9HCT0;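 active = mean Tm shift, scaled 0 neutral to 100 positive control, at about 1.3% or above, every replicate too, limit read from the data; inconclusive = no clear call, values can overlap the other calls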
# Target sequence (Q9HCT0 whole entry, looked up): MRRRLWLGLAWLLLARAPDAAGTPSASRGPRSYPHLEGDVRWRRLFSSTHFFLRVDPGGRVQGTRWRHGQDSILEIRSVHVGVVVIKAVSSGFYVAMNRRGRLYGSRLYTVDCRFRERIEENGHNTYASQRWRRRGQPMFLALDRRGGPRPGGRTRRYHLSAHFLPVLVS
# PAX8 inh HTS = inhibitors of PAX8 transcriptional activity in RMG-I cells | 360,000 tested, 1.2% active | inhibition, % at 12.6 µM | RMG-I TPO-luciferase reporter, SteadyGlo, 24 h | AID 652154;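 active = mean replicate inhibition at least 60% with every replicate also reaching 60%; inconclusive = only one of the two criteria is met; inactive = mean below 60% and not all replicates reaching 60%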;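 also: luciferase light reporting Pax8 driven TPO promoter activity; plate controls were median of neutral control wells for no effect and mitoxantrone controls for full effect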
# FN deposit inh = fibronectin deposition inhibition; AH1F fibroblasts, Alexa488-fibronectin deposition fluorescence, overnight; inhibition, % at 12.6 µM; 350,000 tested, 0.086% active; AID 743247;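 active = mean inhibition across replicates of 30% or more, regardless of how many single replicates reach that level; inconclusive = mean under 30% yet at least half of replicates reach 30%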;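 also: positive control wells lacked labelled fibronectin entirely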
#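 Material: AH1F fibroblast monolayer depositing Alexa488-labelled fibronectin into matrix / Amount: 10000 AH1F cells per well / Signal: fluorescence 485/525 nm / Medium: DMEM, 2% serum / Compound: single dose, pinned / Incubation: 1 h cell adhesion before compound, then overnight fibronectin incubation / Reagent: Alexa488-FN, 24 nM final / Read-out: inhibition of fibronectin deposition signal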
# EWS-Fli inh = EWS/Fli transcriptional activity inhibition; inhibition, % at 12.6 µM; 350,000 tested, 0.67% active; A673 NR0B1-luciferase reporter, viability-normalised;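 active = mean inhibition of at least 50% after viability correction, with every replicate also passing that limit; inconclusive = mean reaches 50% but only one of two replicates passes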;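 also: firefly luciferase signal divided by Alamar Blue viability fluorescence both relative to DMSO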
# HIV Env fusion = HIV envelope-mediated fusion inhibition | HeLa-JRFL Env/CEM21 cell fusion, luciferase | inhibition, % at 12.3 µM | 360,000 tested, 1.1% active;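 active = mean replicate inhibition score of at least 50 and every replicate individually at or above 50; inconclusive = only one of the two criteria met; inactive = mean below 50 and not all replicates reaching 50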;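 also: 0% = plate neutral controls and 100% = maraviroc near 300 nM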
# DNA binding = DNA binding small molecules; shares compounds with EWS-Fli inh; salmon sperm DNA acridine orange fluorescence polarization; AC35, µM (titrated, usually from 68 µM), for inactives: top-dose activity change, negative = DNA binding; 640 tested, 2% active; AID 720586;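 active = fitted curve reaches a 35% signal fall AC35 below twice the sample's top valid tested dose, actives reach about 48 µM in these data; inactive = the rest, including activity in the rising direction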;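 also: lower polarization ratio signals compound binding to DNA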
# The depositor's hits bear a star; ? = inconclusive; / = no result given; ! = a repeat was not active; [ ] = remark or other dose.
SMILES,PGC1a acetyl inh,FGF22 binding,PAX8 inh HTS,FN deposit inh,EWS-Fli inh,HIV Env fusion,DNA binding
Cc1cc(C2=NNC(=NCc3ccccc3)SC2)c(C)n1-c1c(C)n(C)n(-c2ccccc2)c1=O,/,0,-5,-6,5,-1,/
O=[N+]([O-])c1ccc(CSc2nc3ccccc3o2)cc1,-7,/,-197,-6,/,-260,/
CCc1ccc(/C=C2\SC(=S)N(CCCC(=O)N3CCN(C)CC3)C2=O)cc1,13,0,46,13,69*,27,-24%
C[C@@H]1CN([C@@H](C)CO)C(=O)Cc2cc(N(C)C)ccc2O[C@@H]1CN(C)Cc1ccccc1,-6,0,21,/,55*,-50[16.7 µM],-10%
CC(C)=CCC/C(C)=C/CN1C(=O)N(c2ccc(F)cc2)[C@H]2C[C@@H](c3ccccc3)[C@@H](C)[C@@H](C(=O)N3CCOCC3)C[C@H]21,/,40,101*,-3,52*,76*,3%
C[C@@H]1CN([C@H](C)CO)C(=O)c2cc(C#CCc3ccccc3)cnc2O[C@@H]1CN(C)Cc1cccc(F)c1,-17,0,/,-21,56*,/,-7%
CN(Cc1cnc2nc(N)nc(N)c2n1)c1ccc(C(=O)N[C@@H](CCC(=O)O)C(=O)O)cc1,43*!,0,48,-5,64*,62*!,-3%
C[C@H]1CCCCO[C@H](CN(C)S(=O)(=O)c2ccc(Cl)cc2)[C@@H](C)CN([C@@H](C)CO)C(=O)c2cc(NC(=O)Nc3ccccc3)ccc2O1,0,0,32,/,0,-3[16.7 µM],/
COC(=O)C[C@@H]1CC[C@@H]2[C@@H](COc3ccc(NC(=O)Cc4cccs4)cc3C(=O)N2C)O1,/,0,6,-5,65*,6[16.7 µM],-20%
COC(=O)C[C@H]1CC[C@@H](NC(=O)Nc2ccc(C(F)(F)F)cc2)[C@H](CO)O1,-7,0,4,-6,69*,15[16.7 µM],-17%
C[C@@H]1CCCCO[C@H](CN(C)Cc2ccc(C(=O)O)cc2)[C@H](C)CN([C@@H](C)CO)C(=O)c2cc(NC(=O)c3ccccc3)ccc2O1,1,0,4,-4,-7,-3[16.7 µM],/
CC(=O)Nc1cn(-c2ccccc2)nc1-c1ccccc1,/,0,13,4,-14,7,/
C[C@@H]1CN([C@@H](C)CO)C(=O)c2cc(NC(=O)CCC(F)(F)F)ccc2O[C@@H](C)CCCCO[C@H]1CN(C)Cc1ccc2c(c1)OCO2,7,0,-1,/,-9,11[16.7 µM],/
COC(=O)C(CC#Cc1ccc2c(c1)[C@]1(C(=O)N2)[C@H](c2ccc(OCCO)cc2)N2[C@H](c3ccccc3)[C@H](c3ccccc3)OC(=O)[C@H]2[C@@H]1C(=O)N1CCN(c2ncccn2)CC1)C(=O)OC,/,0,-22,/,76*,-13[16.7 µM],3%
CN(c1ccccc1C(=O)N1CCN(c2cccc(Cl)c2)CC1)S(C)(=O)=O,-4,/,/,/,/,12,/
CN(C)c1ccc(/C=C/c2ccc3ccccc3n2)cc1,-7,/,/,/,/,/,/
O=C(C1CC1)N1CC2(C1)[C@H](c1ccccc1)[C@@H](CO)N2S(=O)(=O)c1ccccc1,-8,0,-10,0,-1,/,/
COc1ccccc1S(=O)(=O)N[C@@H]1CC[C@H](CC(=O)N2CCN(C)CC2)O[C@H]1CO,-11,0,-5,8,-10,8[16.7 µM],/
N/C(=C\C(=O)c1cc(Cl)ccc1O)C(Cl)(Cl)Cl,-25,0,43,3,62*,-300,-5%
Cc1nn(-c2ccc(F)cc2)c2nc(N)c(C#N)c(-c3ccc(O)c(O)c3)c12,-9,0,52,8,57*,13,3%
C[C@H](CO)N1C[C@H](C)[C@@H](CN(C)Cc2ccc(Oc3ccccc3)cc2)Oc2ccc(NS(=O)(=O)c3ccc(Cl)cc3)cc2CC1=O,1,0,101*,17,57*,12[16.7 µM],-4%
Nc1nc(N)c2cc(Sc3ccc4ccccc4c3)ccc2n1,9,0,68*,30,69*,24,-4%
C[C@H](CO)N1C[C@H](C)[C@@H](CN(C)Cc2ccc(C(F)(F)F)cc2)Oc2c(NC(=O)Nc3ccccc3)cccc2C1=O,/,-1,12,/,9,25[16.7 µM],/
COC(=O)C1=C(C)NC(=O)NC1c1cn(-c2ccccc2)nc1-c1cccs1 (stereo unspecified),-7,/,/,/,/,/,/
CCCN(C)C[C@H]1Oc2ncc(-c3cccnc3)cc2C(=O)N([C@H](C)CO)C[C@H]1C,10,0,/,10,-10,-24[16.7 µM],/
SMILES,PGC1a acetyl inh,FGF22 binding,PAX8 inh HTS,FN deposit inh,EWS-Fli inh,HIV Env fusion,DNA binding
CC(=O)N(C)C[C@@H]1Oc2ncc(-c3cccc(C#N)c3)cc2C(=O)N([C@H](C)CO)C[C@@H]1C,8,0,7,0,8,-32[16.7 µM],/
C[C@H](CO)N1C[C@H](C)[C@H](CN(C)C(=O)C2CCC2)Oc2cc(C#CC3CC3)ccc2S1(=O)=O,-10,0,/,/,9,-10[16.7 µM],/
O=C(C[C@H]1C[C@@H]2c3cc(NC(=O)C4CCC4)ccc3O[C@@H]2[C@H](CO)O1)NCCc1ccccc1,-2,0,6,/,3,7[16.7 µM],/
O=C(CN1C(=O)c2ccccc2S1(=O)=O)c1ccc(F)cc1,-6,/,55,-4,66*,?,-6%
Cc1cc(C)cc(C(=O)NC(=S)Nc2ccc(Cc3ccncc3)cc2)c1,-15,0,8,/,66*,-19,-4%
COc1ccc(C2=Nn3c([n+](C)c4ccccc43)SC2)cc1,-15,42,84*,0,53*,30,-3%
Cc1c(C(=O)O)cccc1-c1ccc(/C=C2/NC(=O)N(c3ccccc3)C2=O)o1,0,1,-121,-23,-65,5,/
COCCOC(=O)N1C(=O)[C@@]2(c3cc(C#CCC(C(=O)OC)C(=O)OC)ccc31)[C@H](c1ccccc1OCCO)N1[C@H](c3ccccc3)[C@H](c3ccccc3)OC(=O)[C@H]1[C@@H]2C(=O)N1CCN(c2ncccn2)CC1,/,0,14,/,61*,-39[16.7 µM],1%
COc1ccc(-c2cnc3c(NC=O)cc(-c4ccccc4OC)cn23)cc1OC,-17,0,100*,12,58*,-180,-5%
COCCNC(=O)Cc1ccc(F)cc1,/,0,-9,1,5,-3,/
C[C@@H]1CN([C@@H](C)CO)C(=O)c2cc(NC(=O)Cc3ccccc3)ccc2O[C@@H](C)CCCCO[C@@H]1CN(C)S(=O)(=O)c1cn(C)cn1,6,0,6,/,-6,-10[16.7 µM],/
COC(=O)C[C@@H]1CC[C@@H]2[C@@H](COc3ccc(NC(=O)Nc4cccc(F)c4)cc3C(=O)N2C)O1,1,0,1,-1,69*,/,-10%
COCC(=O)Nc1ccc2c(c1)[C@@H]1C[C@H](CC(=O)NCC(F)(F)F)O[C@H](CO)[C@@H]1O2,-6,0,-14,/,-6,-13[16.7 µM],/
O=C(C1CCOCC1)N1CC(=O)N2[C@H](C1)[C@H](c1ccc(C#CC3CC3)cc1)[C@@H]2CO,4,/,-9,1,5,/,/
CN1C(=O)c2cc(NC(=O)c3ccc(C(F)(F)F)cc3)ccc2OC[C@@H]2O[C@@H](CC(=O)NC3Cc4ccccc4C3)CC[C@H]21,3,0,39,-7,54*,-88[16.7 µM],0%
C[C@@H]1CN([C@@H](C)CO)C(=O)c2cc(NC(=O)NC3CCCCC3)ccc2O[C@@H](C)CCCCO[C@H]1CN(C)CC1CCCCC1,-2,0,21,9,8,7[16.7 µM],/
CCc1ccc(S(=O)(=O)c2ccc(-n3nc(C)cc3N)cc2)cc1,/,0,12,/,53*,5,-3%
